Among the data in ChEMBL document CHEMBL2029215, “Synthesis, reactive oxygen species generation and copper-mediated nuclease activity profiles of 2-aryl-3-amino-1,4-naphthoquinones” (Bioorg Med Chem Lett, 2012) are Activity values, retold here.

SMILES strings stand for the structures. The source made the active and inactive calls. No cut-off for these calls is given here.

Series [1] deals with Nucleic Acid. The experiment in a line: Induction of DNA damage in Escherichia coli pBR322 assessed as supercoiled DNA cleavage at 25 uM after 24 hrs by agarose gel electrophoresis. The format is nucleic-acid assay. The essentials:
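Compound at 25 µM without Cu(II) and with no added reducing agent, incubated with supercoiled pBR322 plasmid DNA. Damage assessed as cleavage of supercoiled form on gel.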

Series [2] has as its system Nucleic Acid. The experiment in a line: Induction of DNA damage in Escherichia coli pBR322 assessed as supercoiled DNA cleavage at 25 uM after 24 hrs by agarose gel electrophoresis in presence of Cu2+. It counts as nucleic-acid assay. The essentials:
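Compound with Cu(II) at 1:1, no added reducing agent. Mixture holds 100 ng form I pBR322 in 10 mM MOPS, pH 7.4, incubated 37 °C for 24 h. Supercoiled-to-nicked (form II) cleavage read on gel against a DNA-only lane.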

Series [3] in a line: Hydrogen peroxide release activity in potassium phosphate buffer at pH 7.4 after 60 mins by […] based colorimetric assay. The format is physicochemical. The following applies: pH 7.4, 1 h. The essentials: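 Compound incubated in pH 7.4 buffer for 1 h. H2O2 then estimated with a xylenol orange-based colorimetric method.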
Series [4] is described as follows: Hydrogen peroxide release activity in potassium phosphate buffer at pH 7.4 after 60 mins by […] based colorimetric assay in presence of catalase. The format is physicochemical. The conditions noted are these: pH 7.4, 1 h. The gist of the method:
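Compound incubated at pH 7.4 for 1 h. Reaction mixture then treated with catalase before the xylenol orange colorimetric read-out for H2O2.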

A short description of series [5]: Superoxide release activity in potassium phosphate buffer at pH 7.4 and 25 uM after 30 mins by […]. The essentials:
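Compound incubated in pH 7.4 buffer. Superoxide detected by luminol-based chemiluminescence.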

In series [6] the test system is Nucleic Acid. Nature of the series: Induction of DNA damage in Escherichia coli pBR322 assessed as supercoiled DNA cleavage at 1 uM after 24 hrs by agarose gel electrophoresis in presence of Cu2+. The format is nucleic-acid assay. The essentials:
(§1)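 Concentration course of 1–10 µM compound with an equimolar amount of Cu(II). Mixture holds 100 ng supercoiled pBR322 plasmid (form I) in 10 mM MOPS, pH 7.4, incubated 37 °C for 24 h. Cleavage to nicked form II read on gel against a DNA-only lane.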

Series [7] can be described thus: Superoxide release activity in potassium phosphate buffer at pH 7.4 and 25 uM after 30 mins by […] in presence of superoxide dismutase. The essentials: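 Compound incubated in pH 7.4 buffer with superoxide dismutase present. Superoxide read by luminol-based chemiluminescence.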
Series [8] concerns Nucleic Acid. The experiment in a line: Induction of DNA damage in Escherichia coli pBR322 assessed as supercoiled DNA cleavage at 10 uM after 24 hrs by agarose gel electrophoresis in presence of Cu2+. It counts as nucleic-acid assay. The gist of the method:
as §1

Take `COc1ccccc1C1=C(N2CCCC2)C(=O)c2ccccc2C1=O`: the outcome in series [1] was inactive. The outcome in series [2] was Active. Moreover, the outcome in series [3] and in series [4] was Active.
For the compound `COc1ccc(C2=C(N3CCCC3)C(=O)c3ccccc3C2=O)cc1`, the outcome in series [1] was inactive. In addition, the result in series [2] was Active. Further, the result in series [3] and in series [4] was Active.
For `O=C1C(c2ccccc2)=C(N2CCCCC2)C(=O)c2ccccc21`, in series [1], the outcome was inactive. Besides, the result in series [2] was Active.
Compound `COc1ccc(CNC2=C(c3ccccc3)C(=O)c3ccccc3C2=O)cc1` came in with an Activity in series [3] of under 2 µM.
`C=CCNC1=C(c2ccccc2)C(=O)c2ccccc2C1=O` gave an Activity in series [3] of under 2 µM.
As to `CCCCNC1=C(c2ccccc2)C(=O)c2ccccc2C1=O`, in series [3], the Activity was under 2 µM.
For `O=C1C(Nc2ccccc2)=C(c2ccccc2)C(=O)c2ccccc21`, in series [1], the result was inactive. The result in series [2] was Active. The compound further displayed an Activity in series [3] of under 2 µM.
With `COc1ccc(NC2=C(c3ccccc3)C(=O)c3ccccc3C2=O)cc1`, the Activity in series [3] was under 2 µM.
Same read-out and setting: with `CN(C)CCNC1=C(c2ccccc2)C(=O)c2ccccc2C1=O` the figure was under 2 µM.
For `O=C1C(c2ccc(F)cc2)=C(N2CCCC2)C(=O)c2ccccc21`, in series [1], the outcome was inactive. Further, the outcome in series [2] was Active. Also, the result in series [3] and in series [4] was Active.
For `O=C1C(NCc2ccccc2)=C(c2ccccc2)C(=O)c2ccccc21`, the outcome in series [1] was inactive. The result in series [2] was Active. Also, the Activity in series [3] was under 2 µM.
With `C1CCNC1` [PYRROLIDINE], the Activity result in series [3] is reported as “Not Active”. In addition, the outcome in series [5] was inactive.
In series [3], `NC1=C(c2ccccc2)C(=O)c2ccccc2C1=O` yielded an Activity of under 2 µM.
Turning to `O=C1C(NCc2ccc(Cl)cc2)=C(c2ccccc2)C(=O)c2ccccc21`, the Activity in series [3] is under 2 µM.
As to `CN1CCCC1` [N-METHYL PYRROLIDINE (NMP)], in series [3], the Activity entry was “Not Active”. Also, the outcome in series [5] was inactive.
Consider `CCCNC1=C(c2ccccc2)C(=O)c2ccccc2C1=O`, for which the result in series [1] was inactive. Moreover, the result in series [2] was Active. This compound gave an Activity in series [3] of under 2 µM.
As for `O=C1C(Nc2ccc([N+](=O)[O-])cc2)=C(c2ccccc2)C(=O)c2ccccc21`, the Activity in series [3] is under 2 µM.
With `O=C1C(c2ccccc2)=C(N2CCCC2)C(=O)c2ccccc21`, the result in series [6], in series [7], in series [8], in series [2] and in series [5] was Active. Further, the result in series [1] was inactive. Also, in series [4], the outcome was Active.
